Laboratory results published in ChEMBL document CHEMBL2034895, “Antimicrobial metabolites from the Paracel Islands sponge Agelas mauritiana” (J Nat Prod, 2012).

How the values were obtained:
Format in all cases: functional, organism-based
[1] = system: Staphylococcus aureus; assay: Antibacterial activity against Staphylococcus aureus ATCC 29213 by CLSI method
[2] = system: Leishmania donovani; assay: Antileishmanial activity against Leishmania donovani promastigotes after 72 hrs by alamar blue assay
How it was run: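 L. donovani promastigote culture at 2 × 10^6 cells/mL was exposed to diluted compound in microplate wells and incubated at 26 °C for 72 h. Promastigote growth was read by Alamar blue. Pentamidine and amphotericin B were the reference drugs.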

[3] = system: Staphylococcus aureus; assay: Antibacterial activity against methicillin-resistant Staphylococcus aureus ATCC 33591 by CLSI method
How it was run: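 Methicillin-resistant S. aureus ATCC 33591 tested by a modified CLSI (formerly NCCLS) susceptibility method. Ciprofloxacin was included as the control drug in each assay.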

[4] = system: Cryptococcus neoformans; assay: Antifungal activity against Cryptococcus neoformans ATCC 90113 by M27A2 method

CC1=CCC[C@@H]2[C@@](C)(CC/C(C)=C/C[n+]3cn(C)c4nc[nH]/c(=N/O)c43)[C@H](C)CC[C@@]12C [AGELOXIME B] was tested, and the IC50 [1] was 7.21 µg/mL, the MIC [1] was 10 µg/mL and the IC50 [2] was 28.5 µg/mL. For the same compound, the IC90 [2] was 33.2 µg/mL, the IC50 [3] was 9.2 µg/mL and the MIC [3] was 20 µg/mL. The IC50 [4] was 4.96 µg/mL and the MIC [4] was 10 µg/mL.

Compound C=C1CC[C@@H]2C(C)(C)CCC[C@@]2(C)[C@@H]1CC/C(C)=C/C[n+]1cn(C)c2nc[nH]/c(=N\O)c21 has an IC50 [2] of 29.3 µg/mL, an IC90 [2] of 34 µg/mL and an IC50 [4] of 5.94 µg/mL. The MIC [4] was 10 µg/mL.
